In the library only some 2.9% were active in any assay of this set; here they are far more common.
HSP90 refold inh – blocks HSP90-mediated luciferase refolding in reticulocyte lysate; AID 1789; Rabbit reticulocyte lysate, luciferase refolding luminescence, 3 h; inhibition, % at 5.6 µM; 290,000 tested, 0.91% active;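 active means inhibition above the screen-wide mean plus 3 SD, computed separately per campaign, cut at about 16% in these data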;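 further: 0% = DMSO wells and 100% = 60 µM geldanamycin wells; inhibitors lower the luminescence because luciferase stays unfolded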
SENP7 block – blocks the human protease SENP7; inhibition, % at 5 µM; AID 434973; recombinant SENP7, Z-RLRGG-aminoluciferin luminescence, 40 min; 330,000 tested, 1.5% active;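 active means inhibition above about 50% at the single test dose, limit read from the data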;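 further: plate controls were DMSO with enzyme for no effect and no enzyme buffer wells for full effect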
SENP8 block-1 – blocks human SENP8 cleavage of Nedd8 substrate. Q96LD8. recombinant SENP8, Nedd8 substrate fluorescence. inhibition, % at 20 µM. 360,000 tested, 0.64% active. AID 602440; in the data active means inhibition mostly above about 40%, no sharp cut-off; inactive means mostly below about 27%
Target sequence (Q96LD8 whole entry, looked up): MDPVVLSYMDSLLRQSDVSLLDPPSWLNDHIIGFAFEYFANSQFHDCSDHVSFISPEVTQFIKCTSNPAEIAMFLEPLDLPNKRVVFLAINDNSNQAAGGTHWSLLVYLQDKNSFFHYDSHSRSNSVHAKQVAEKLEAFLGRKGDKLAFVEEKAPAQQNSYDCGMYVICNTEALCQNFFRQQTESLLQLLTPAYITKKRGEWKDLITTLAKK
SENP1 FRET inh – inhibitors of human SENP1 SUMO protease catalytic domain | Q9P0U3 | 360,000 tested, 0.21% active | recombinant SENP1 catalytic domain, CyPet-SUMO1-YPet FRET cleavage | inhibition, % at 10 µM | AID 624204;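 active means inhibition at least 30% at 10 µM, raw YFP signal under a set limit, fluorescence ratio 0.5 to 1.5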;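 further: 0% = enzyme with DMSO and 100% = no enzyme wells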
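material = recombinant human SENP1 catalytic domain, His6-tagged | quantity = 20 pM enzyme | reagent = 25 nM SUMO1 FRET substrate | compound dosing = 10 µM single point, 0.5% DMSO | timing = 50 min enzyme reaction, room temperature, light-protected | detection = FRET, CFP and YFP emission | control set = no-enzyme low, enzyme-DMSO high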
SENP6 block – inhibitors of human SENP6 protease. Q9GZR1. Recombinant SENP6 catalytic domain, aminoluciferin luminescence. AID 2599. inhibition, % at 10 µM. 330,000 tested, 1.8% active;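 active means inhibition above about 50% at the single tested dose, limit read from the data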;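 further: plate controls were DMSO wells with enzyme for no effect and DMSO wells lacking enzyme for full effect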
SENP8 block-2 – SENP8 protease inhibition. Q96LD8. purified SENP8, Z-RLRGG-aminoluciferin cleavage, luminescence. inhibition, % at 10 µM. 330,000 tested, 1.2% active. AID 2540; in the data active means inhibition above about 50%
SENP8 confirm – human SENP8 inhibition, confirmed; shares compounds with SENP7 block; Recombinant SENP8, Z-RLRGG-aminoluciferin luminescence, 60 min; inhibition, % at 12.5 µM; 6,200 tested, 40% active;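 active means mean inhibition across replicates above about 50%, limit read from the data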
SENP6 confirm – confirmation of human SENP6 protease inhibitors | 6,200 tested, 58% active | shares compounds with SENP7 block | inhibition, % at 12.5 µM | recombinant SENP6, Z-RLRGG-aminoluciferin luminescence
SENP7 confirm – confirmation of human SENP7 protease inhibitors | inhibition, % at 12.5 µM | 6,200 tested, 69% active | shares compounds with SENP7 block | recombinant SENP7, Z-RLRGG-aminoluciferin luminescence, 40 min
Casp3 select – selectivity test for SENP inhibitors: human caspase-3 inhibition; purified caspase-3, Z-DEVD-aminoluciferin luminescence, 60 min; shares compounds with SENP7 block; inhibition, % at 12.5 µM; 6,200 tested, 60% active; AID 488918;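 active means mean inhibition above about 50%, limit read from the data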;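 further: plate controls were enzyme with DMSO for no effect and wells without caspase-3 for full effect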
Target sequence (P42574 28-227 limits assumed): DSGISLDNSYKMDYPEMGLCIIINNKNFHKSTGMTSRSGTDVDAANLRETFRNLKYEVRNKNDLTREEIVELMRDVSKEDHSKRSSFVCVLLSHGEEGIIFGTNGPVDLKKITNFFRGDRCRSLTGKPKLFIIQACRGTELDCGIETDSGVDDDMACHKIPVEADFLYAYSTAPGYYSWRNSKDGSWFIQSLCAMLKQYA
Luc interf – counter-screen for SENP inhibitors: luminescence interference. shares compounds with SENP7 block. inhibition, % at 12.5 µM. Pre-incubated SENP8/Z-RLRGG-aminoluciferin, luciferase luminescence interference. AID 488919. 6,200 tested, 39% active;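 active means mean inhibition above about 50% when retested at one dose, limit read from the data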;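 further: plate controls were DMSO wells with completed reaction for no effect and substrate without enzyme for full effect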
The depositor's hits bear a star; i = inactive; . = not tested or not shown.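 How the source made its calls, unless noted: active means mean inhibition above about 50% in the one-dose retest (limit read from the data); inactive means the rest.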

SMILES | HSP90 refold inh | SENP7 block | SENP8 block-1 | SENP1 FRET inh | SENP6 block | SENP8 block-2 | SENP8 confirm | SENP6 confirm | SENP7 confirm | Casp3 select | Luc interf
CCCCOc1ccc(-c2nnc(-c3ccncc3)o2)cc1 | -4 | 15 | -270 | 0 | 12 | 1 | . | . | . | . | .
CC(=O)c1sc(N/N=C\c2ccc(N(C)C)cc2)nc1C | -1 | 82* | -301 | -26 | 77* | 31 | 20 | 54* | 95* | 48 | 16
Cc1cccc(C)c1NS(=O)(=O)c1ccc(-c2cnc(C3CC3)o2)cc1 | 2 | -2 | -12 | 0 | 1 | -4 | . | . | . | . | .
O=C(O)c1ccc2c(c1)S(=O)(=O)c1cc(N3CCN(c4ncccn4)CC3)ccc1C2=O | . | . | -6 | 34 | . | . | . | . | . | . | .
Cc1cc(C(F)(F)F)c(C#N)c(SCC(=O)Nc2nc3ccccc3s2)n1 | 30* | 91* | 19 | 57 | 80* | 89* | 20 | 16 | 12 | 20 | 2
COC(=O)c1cnc(SCC(=O)c2ccccc2)n1C | 2 | 79* | 13 | 2 | 83* | 71* | 79* | 77* | 93* | 92* | 80*
CSc1cccc(NC(=O)Nc2ccccc2C(N)=O)c1 | 1 | 78* | -173 | 2 | 77* | 64* | 6 | 64* | 87* | 63* | 25
Cc1cc(-c2nc3ccccc3[nH]2)ccc1N | 6 | 91* | -392 | -2 | 50* | 70* | 87* | 86* | 99* | 93* | 87*
O=C(NCCc1ccccc1F)C1CC(=O)N(c2ccc3c(c2)OCCO3)C1 (centres undefined) | . | . | 0 | 2 | . | . | . | . | . | . | .
COCc1c(C(=O)OCC(=O)N2c3ccccc3CC2C)oc2ccccc12 (centres undefined) | 2 | 8 | 13 | 0 | -19 | 2 | . | . | . | . | .
CCOC(=O)c1ccc(N/C=C/C(=O)c2ccccc2)cc1 | 2 | 95* | -469 | -135 | 93* | 84* | 13 | 57* | 24 | 67* | 9
CCOCCCNC(=O)c1ccc(/C=C2\Oc3ccccc3N(C)C2=O)cc1 | -1 | -1 | -282 | -17 | 3 | -11 | . | . | . | . | .
CCc1ccc2oc(-c3cc(N)ccc3Cl)nc2c1 | 2 | 95* | i | -10 | 95* | 92* | 95* | 97* | 101* | 82* | 78*
O=C(/C=C/Nc1ccccc1)c1ccccc1 | -1 | 96* | -60 | -26 | 100* | 93* | 90* | 96* | 101* | 96* | 54*
CCOc1ccc(NC(=O)Nc2ccon2)cc1 | 6 | 54* | -3 | -1 | 55* | 15 | 22 | 21 | 67* | 74* | 23
Cc1c(C(=O)N2CCC[C@H]2CO)oc2c(F)cccc12 | -2 | 7 | 6 | 0 | 0 | 4 | . | . | . | . | .
O=C(Nc1ccccc1O)c1ccc(NC(=O)C2CC2)cc1 | -6 | -7 | 6 | 2 | -15 | -11 | . | . | . | . | .
COc1cccc2cc(-c3nc4ccccc4[nH]3)c(=O)oc12 | 1 | 59* | -290 | -27 | 50 | 35 | 16 | 15 | 20 | 36 | 19
Cc1ccc(CSc2ccc(-c3cccs3)nn2)cc1 | -10 | 69* | 16 | 0 | 25 | 8 | 12 | 12 | 6 | 13 | 6
COc1ccccc1-n1cc2ccc([N+](=O)[O-])cc2n1 | . | 9 | 28 | 1 | 31 | 12 | . | . | . | . | .
O=C(Nc1nnc(C(F)(F)F)s1)C1COc2ccccc2O1 (centres undefined) | -2 | 64* | 15 | 3 | 83* | 67* | 81* | 80* | 95* | 91* | 85*

Screening data from PubChem.
